Activity calls are given as the source filed them. The rule behind the calls is not given here.
Columns and labels:
[1] = Inhibition of rat NTPDase 3
P2Y purinoceptor 4 [2] = molecular target: T1, P2Y purinoceptor 4 (Homo sapiens, UniProt P51582); experiment: Antagonist activity at human P2Y4 receptor expressed in human 1321N1 cells assessed as inhibition of UTP-induced intracellular calcium mobilization at 100 uM by FLUOstar plate reader; format: functional, cell-based
Method in brief: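 Human 1321N1 astrocytoma cells express human P2Y2 or P2Y4, or rat P2Y6. Cells are loaded with Fura-2 AM and preincubated with compound at 100 μM. Inhibition of agonist-induced intracellular calcium release is read as Fura-2 fluorescence. The agonist is UTP for P2Y2 and P2Y4, and UDP for P2Y6.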

P2Y purinoceptor 2 = P2Y purinoceptor 2 (Homo sapiens, UniProt P41231); experiment: Antagonist activity at human P2Y2 receptor expressed in human 1321N1 cells assessed as inhibition of UTP-induced intracellular calcium mobilization by FLUOstar plate reader; format: functional, cell-based
Chain of P2Y purinoceptor 2 (P41231 whole entry): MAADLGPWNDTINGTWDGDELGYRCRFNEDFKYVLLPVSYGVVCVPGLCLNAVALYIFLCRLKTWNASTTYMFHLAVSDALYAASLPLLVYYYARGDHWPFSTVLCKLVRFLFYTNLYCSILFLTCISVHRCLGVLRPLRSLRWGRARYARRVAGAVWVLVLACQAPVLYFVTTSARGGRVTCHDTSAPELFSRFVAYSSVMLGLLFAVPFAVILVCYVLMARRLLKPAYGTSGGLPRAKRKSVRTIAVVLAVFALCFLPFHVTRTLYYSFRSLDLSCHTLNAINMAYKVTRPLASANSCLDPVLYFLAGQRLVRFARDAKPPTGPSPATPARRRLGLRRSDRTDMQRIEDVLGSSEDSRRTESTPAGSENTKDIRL
Method in brief: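 Fura-2 AM-loaded astrocytoma cells expressing human P2Y2 receptor. Compound is tested at 0.1, 0.3, 1, 3, 10, 30 and 100 μM. The read-out is inhibition of UTP-induced intracellular calcium mobilization.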

[3] = molecular target: T2, Ectonucleoside triphosphate diphosphohydrolase 8 (Homo sapiens, UniProt Q5MY95); experiment: Inhibition of human NTPDase 8 expressed in COS7 cells; format: cell-based, COS-7
T2 sequence (Q5MY95 whole entry): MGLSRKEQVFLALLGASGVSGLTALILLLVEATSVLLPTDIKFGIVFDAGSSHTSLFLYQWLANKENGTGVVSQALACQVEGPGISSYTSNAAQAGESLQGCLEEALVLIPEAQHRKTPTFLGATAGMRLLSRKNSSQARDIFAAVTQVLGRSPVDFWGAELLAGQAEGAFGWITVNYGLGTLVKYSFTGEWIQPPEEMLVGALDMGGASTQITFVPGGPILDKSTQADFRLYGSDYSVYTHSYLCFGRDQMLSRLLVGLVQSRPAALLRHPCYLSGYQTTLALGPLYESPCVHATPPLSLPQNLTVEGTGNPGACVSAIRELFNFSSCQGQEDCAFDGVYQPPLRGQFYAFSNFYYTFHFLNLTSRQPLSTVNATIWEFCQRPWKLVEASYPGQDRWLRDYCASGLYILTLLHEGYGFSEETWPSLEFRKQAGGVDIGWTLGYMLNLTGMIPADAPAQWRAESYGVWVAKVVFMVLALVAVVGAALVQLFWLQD
Method in brief: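 NTPDase2 membranes come from stably transfected HEK 293 cells; NTPDase3 and NTPDase8 are transiently expressed in COS-7 cells as crude protein extracts. Buffer is 140 mM NaCl, 5 mM KCl, 1 mM MgCl2, 2 mM CaCl2, 10 mM HEPES pH 7.4, with 400 μM ATP, 37 °C, 10 min, stopped at 99 °C. Products are read by capillary electrophoresis (UV 210 nm, UMP internal standard).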

[4] = molecular target: P2Y purinoceptor 6 (Rattus norvegicus) (UniProt Q63371); experiment: Antagonist activity at rat P2Y6 receptor expressed in human 1321N1 cells assessed as inhibition of UDP-induced intracellular calcium mobilization by NOVOstar plate reader
P2Y purinoceptor 4 [5] = molecular target: T1, P2Y purinoceptor 4; experiment: Antagonist activity at human P2Y4 receptor expressed in human 1321N1 cells assessed as inhibition of UTP-induced intracellular calcium mobilization by FLUOstar plate reader; format: functional, cell-based
P2Y purinoceptor 6 = P2Y purinoceptor 6 (Rattus norvegicus, UniProt Q63371); experiment: Antagonist activity at rat P2Y6 receptor expressed in human 1321N1 cells assessed as inhibition of UDP-induced intracellular calcium mobilization by NOVOstar plate reader
Chain of P2Y purinoceptor 6 (Q63371 whole entry): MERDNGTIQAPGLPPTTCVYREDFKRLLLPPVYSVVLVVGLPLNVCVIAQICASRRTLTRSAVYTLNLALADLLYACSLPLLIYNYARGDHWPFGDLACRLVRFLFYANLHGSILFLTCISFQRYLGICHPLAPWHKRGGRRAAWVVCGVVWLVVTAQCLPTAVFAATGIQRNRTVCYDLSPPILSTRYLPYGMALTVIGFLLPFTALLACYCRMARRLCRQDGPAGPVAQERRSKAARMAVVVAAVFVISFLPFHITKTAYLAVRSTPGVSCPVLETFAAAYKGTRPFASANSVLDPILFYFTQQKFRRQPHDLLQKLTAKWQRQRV

T1 sequence (P51582 whole entry): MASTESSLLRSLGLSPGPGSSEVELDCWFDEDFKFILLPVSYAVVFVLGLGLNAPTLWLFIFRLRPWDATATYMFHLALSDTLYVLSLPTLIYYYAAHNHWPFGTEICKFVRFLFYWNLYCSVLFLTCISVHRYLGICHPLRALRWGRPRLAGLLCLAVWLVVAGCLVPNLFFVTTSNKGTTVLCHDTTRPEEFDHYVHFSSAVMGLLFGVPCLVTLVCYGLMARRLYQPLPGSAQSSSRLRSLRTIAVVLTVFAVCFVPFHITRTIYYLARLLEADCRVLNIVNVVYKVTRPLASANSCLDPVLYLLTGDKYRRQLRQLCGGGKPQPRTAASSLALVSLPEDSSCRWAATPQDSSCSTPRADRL

Ki [1] [µM]	Activity (P2Y purinoceptor 4 [2])	IC50 [4] [µM]	Compound	IC50 (P2Y purinoceptor 2) [µM]	Ki [3] [µM]	IC50 (P2Y purinoceptor 4 [5]) [µM]	IC50 (P2Y purinoceptor 6) [µM]
12.7	inactive	27	Cc1ccc(C(=O)Nc2ccc(S(=O)(=O)O)c3cc(S(=O)(=O)O)cc(S(=O)(=O)O)c23)cc1NC(=O)c1cccc(NC(=O)Nc2cccc(C(=O)Nc3cc(C(=O)Nc4ccc(S(=O)(=O)O)c5cc(S(=O)(=O)O)cc(S(=O)(=O)O)c45)ccc3C)c2)c1 [SURAMIN]	50	> 100	–	–
–	–	–	Nc1c(S(=O)(=O)O)cc(Nc2ccc(Nc3nc(Cl)nc(Nc4cccc(S(=O)(=O)O)c4)n3)c(S(=O)(=O)O)c2)c2c1C(=O)c1ccccc1C2=O [RB 2]	12	> 100	5.75	4.34
